Measured values from ChEMBL document CHEMBL1137731, “Cytotoxicity and TOP1-targeting activity of 8- and 9-amino derivatives of 5-butyl- and 5-(2-N,N-dimethylamino)ethyl-5H-dibenzo[c,h][1,6]naphthyridin-6-ones” (Eur J Med Chem, 2009).

Key:
RPMI8402 (human) = assay: Cytotoxicity against human RPMI8402 cells by MTT method; conditions: RPMI-8402
[1] = Cytotoxicity against human KB3-1 cells by MTT method; type: functional, cell-based; conditions: KB 3-1
P388 = assay: Cytotoxicity against mouse P388 cells by MTT method; type: functional, cell-based
How it was run: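 MTT assay with P388 mouse leukaemia cells grown in suspension at 37 °C, 5% CO2, in RPMI with 10% heat-inactivated FBS, 2 mM L-glutamine and penicillin/streptomycin. Cells were exposed continuously to varying drug concentrations for 4 days, with a drug-free control, and MTT was read at day 4. The IC50 came from at least two assays, each in six replicate wells.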

[2] = Cytotoxicity against multidrug resistant human KBH5.0 cells overexpressing BCRP by MTT method; type: functional, cell-based; conditions: KBH5.0 cell
Homo sapiens = organism: Homo sapiens; assay: Inhibition of human recombinant topoisomerase 1 expressed in Escherichia coli assessed as drug level causing 10% mediated DNA cleavage relative to topotecan
How it was run: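 Recombinant human TOP1, expressed in E. coli as a T7-system fusion protein, was incubated with drug and 3′-end-labelled plasmid YepG for 30 min at room temperature. Reactions were stopped with SDS and proteinase K (1 h, 37 °C), alkali-denatured, and run on a neutral agarose gel. The read-out was the concentration giving 10% cleavage, expressed relative to topotecan set at 1.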

[3] = Cytotoxicity against multidrug resistant human KBV1 cells overexpressing MDR1 by MTT method; type: functional, cell-based; conditions: KB-V1

SMILES | IC50 (RPMI8402 (human)) [nM] | IC50 [1] [nM] | IC50 (P388) [nM] | IC50 [2] [nM] | Activity (Homo sapiens) | IC50 [3] [nM]
CCCCn1c(=O)c2ccc(N)cc2c2cnc3cc4c(cc3c21)OCO4 | 3500 | 5800 | 6000 | 3500 | > 20 | 2500
CCCCn1c(=O)c2cc(NCCN(C)C)ccc2c2cnc3cc4c(cc3c21)OCO4 | 1570 | 1700 | 780 | 1700 | > 20 | 3200
CN(C)CCNc1ccc2c(=O)n(CCN(C)C)c3c4cc5c(cc4ncc3c2c1)OCO5 | 850 | 120 | 60 | 320 | > 20 | 550
CC[C@@]1(O)C(=O)OCc2c1cc1n(c2=O)Cc2cc3c(CN(C)C)c(O)ccc3nc2-1 [TOPOTECAN] | 21 | 40 | 45 | 440 |  | 440
CCCCn1c(=O)c2cc(NC(=O)CN(C)C)ccc2c2cnc3cc4c(cc3c21)OCO4 | 330 | 1500 | 250 | 1600 | > 20 | 2600
CCCCn1c(=O)c2cc([N+](=O)[O-])ccc2c2cnc3cc4c(cc3c21)OCO4 | 2400 | 400 | 150 | 500 | > 10 | 300
CN(C)CCn1c(=O)c2ccc(N)cc2c2cnc3cc4c(cc3c21)OCO4 | 33 | 130 | 28 | 150 | 0.5 | 130
CCCCn1c(=O)c2cc(N)ccc2c2cnc3cc4c(cc3c21)OCO4 | 1250 | 3200 | 280 | 3500 | > 20 | 2500
CN(C)CCn1c(=O)c2cc(NC(=O)CN(C)C)ccc2c2cnc3cc4c(cc3c21)OCO4 | 120 | 180 | 100 | 240 | > 20 | 600
CCCCn1c(=O)c2ccc(NCCN(C)C)cc2c2cnc3cc4c(cc3c21)OCO4 | 1800 | 3000 | 1800 | 3500 | > 20 | 4500
CC[C@@]1(O)C(=O)OCc2c1cc1n(c2=O)Cc2cc3ccccc3nc2-1 [CAMPTOTHECIN] | 6 |  | 14 |  | 0.2 | 
CN(C)CCNc1ccc2c(c1)c(=O)n(CCN(C)C)c1c3cc4c(cc3ncc21)OCO4 | 120 | 50 | 40 | 300 | > 20 | 410
CN(C)CCn1c(=O)c2cc([N+](=O)[O-])ccc2c2cnc3cc4c(cc3c21)OCO4 | 5 | 26 | 9 | 25 | 0.2 | 25
CCCCn1c(=O)c2ccc([N+](=O)[O-])cc2c2cnc3cc4c(cc3c21)OCO4 | 480 | 310 | 700 | 360 | > 10 | 850
CN(C)CCn1c(=O)c2ccc(NC(=O)CN(C)C)cc2c2cnc3cc4c(cc3c21)OCO4 | 35 | 36 | 35 | 120 | > 20 | 190
CCCCn1c(=O)c2ccc(NC(=O)CN(C)C)cc2c2cnc3cc4c(cc3c21)OCO4 | 300 | 900 | 600 | 1900 | > 20 | 2000
CN(C)CCn1c(=O)c2ccc([N+](=O)[O-])cc2c2cnc3cc4c(cc3c21)OCO4 | 2 | 5 | 5 | 5 | 0.1 | 4
CN(C)CCn1c(=O)c2cc(N)ccc2c2cnc3cc4c(cc3c21)OCO4 | 90 | 230 | 40 | 330 | 8 | 280
